Source: ChEMBL document CHEMBL1143197, “Neural networks as valuable tools to differentiate between sesquiterpene lactones' inhibitory activity on serotonin release and on NF-kappaB” (J Med Chem, 2008)

tested on: Platelet; assay: Inhibition of serotonin release in bovine platelets; assay type: functional, cell-based; conditions: Bos taurus
How it was run: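 Bovine platelets loaded with [14C]serotonin by incubating cattle venous blood, taken up by active transport. Platelet-rich plasma prepared at a standard platelet concentration by centrifugation and dilution, then preincubated with the sesquiterpene lactones. Adenosine diphosphate added to trigger aggregation and degranulation. Reaction stopped after 6 min with ice-cold acetylsalicylic acid. Released serotonin monitored and IC50 determined.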

Question: For C=C1C(=O)O[C@@H]2C/C(C=O)=C/CC/C(C)=C/[C@@H](O)[C@H]12 [SCHKUHRIOLIDE], which IC50 is on record?
Answer: 278 µM

Question: Which IC50 does the source give for C=C1C(=O)O[C@@H]2/C=C(\CO)CC/C=C(\CO)C[C@H](OC(=O)C(C)C)[C@@H]12 [ALATOLIDE] here?
Answer: 5.77 µM

Question: C=C(C)C(=O)O[C@@H]1C[C@@H](OC(C)=O)C(=O)CC[C@]2(C)O[C@H]2[C@@H]2OC(=O)C(COC(C)=O)=C21 [GLAUCOLIDE A] was tested. Which IC50 did it give?
Answer: 20.9 µM

Question: With C=C1C(=O)O[C@H]2[C@H]1[C@H](OC(=O)C1(C)OC1C)C[C@@]1(C)[C@H](O)C[C@H]3O[C@@]3(C)[C@H]21 (some centres undefined) as the compound, how does the IC50 read?
Answer: 17.7 µM

Question: How did the IC50 turn out when CC1=C2[C@H]3OC(=O)[C@@H](C)[C@@H]3CC[C@@]2(C)C=CC1=O [SANTONIN] was run?
Answer: > 568 µM

Question: With C=C1C(=O)O[C@H]2C[C@H](C)[C@@H]3C(OC(C)=O)CC(OC(C)=O)[C@@]3(C)[C@@H](O)[C@H]12 (some centres undefined) [INUCHINENOLIDE C] as the compound, how does the IC50 read?
Answer: 33.5 µM

Question: With C[C@@H]1C(=O)O[C@H]2[C@H]1CC[C@@]1(C)O[C@@H]1CC[C@@]1(C)O[C@H]21 as the compound, how does the IC50 read?
Answer: > 413 µM

Question: C=C1C(=O)O[C@H]2[C@H]1[C@@H](OC(=O)/C(=C/CO)CO)C/C(C)=C/CC[C@@]1(C)O[C@H]21 [STIZOLICIN] was tested. Which IC50 did it give?
Answer: 5.82 µM

Question: C=C1C(=O)O[C@H]2[C@H]1[C@@H](OC(=O)[C@](C)(O)CCl)CC(=C)[C@@H]1C[C@H](O)[C@](O)(CCl)[C@H]21 [CENTAUREPENSIN] was tested. Which IC50 did it give?
Answer: 6.06 µM

Question: Which IC50 does the source give for C=C1C(=O)O[C@@H]2C[C@H](C)[C@@H]3[C@@H](O)CC(=O)[C@@]3(C)C[C@H]12 [BURRODIN] here?
Answer: 251 µM

Question: Which IC50 does the source give for C=C(C(=O)O)[C@@H]1CC[C@@]2(C)CCC[C@@](C)(O)[C@@H]2C1 [ILICIC ACID] here?
Answer: > 614 µM

Question: C=C1C(=O)O[C@H]2[C@H]1[C@H](OC(=O)C1(C)OC1C)C[C@@]1(C)[C@H](O)CC=C(C)[C@H]21 (some centres undefined) was tested. Which IC50 did it give?
Answer: 7.09 µM

Question: With C=C1C(=O)O[C@H]2[C@H]1[C@H](OC(=O)C1(C)OC1C)C[C@@]1(C)[C@H](O)CCC(=C)[C@H]21 (some centres undefined) as the compound, how does the IC50 read?
Answer: 10.1 µM

Question: How did the IC50 turn out when C=C1C(=O)O[C@@H]2/C=C(/COC(C)=O)CC[C@H](OCC)C3=C[C@@H](OC3=O)[C@@H]12 [CINERENIN ACETATE] was run?
Answer: 2.04 µM

Question: Which IC50 does the source give for C=C1C(=O)O[C@@H]2[C@H]1[C@@H](OC(C)=O)C[C@H](C)[C@@H]1CCC(=O)[C@@]21C [CONFERTIFLORIN] here?
Answer: 8.88 µM

Question: How did the IC50 turn out when C=C1C(=O)O[C@@H]2[C@H]1CC[C@H](C)[C@]1(CCC(=O)O1)[C@@]2(C)O [PSILOSTACHYIN A] was run?
Answer: 44.1 µM

Question: With C=C1C(=O)O[C@@H]2[C@H]3C(=C)[C@@H](O)C[C@H]3C(=C)C[C@H](OC(=O)[C@@]3(C)CO3)[C@@H]12 as the compound, how does the IC50 read?
Answer: 6.32 µM

Question: With C=C1C(=O)O[C@H]2C[C@@H](C)[C@@H]3C=CC(=O)[C@@]3(C)[C@H](OC(C)=O)[C@H]12 [LINIFOLIN A] as the compound, how does the IC50 read?
Answer: 11.4 µM

Question: C=C1C(=O)O[C@@H]2/C=C(/CO)CC[C@H](OCC)C3=C[C@@H](OC3=O)[C@@H]12 [CINERENIN] was tested. Which IC50 did it give?
Answer: 3.52 µM

Question: With C=C1CC[C@@H](O)[C@]2(C)CC[C@H]3C(=C)C(=O)O[C@@H]3[C@@H]12 [REYNOSIN] as the compound, how does the IC50 read?
Answer: 271 µM

Question: Which IC50 does the source give for C=C1C(=O)O[C@@H]2/C=C(\C)CC[C@H]3O[C@]3(C)CC[C@@H]12 [1,10-EPOXYCOSTUNOLIDE] here?
Answer: 121 µM

Question: With C=C1C(=O)O[C@H]2C[C@@H](C)[C@@H]3C[C@@H](O)[C@H](O)[C@@]3(C)[C@H](O)[C@H]12 [GEIGERININ] as the compound, how does the IC50 read?
Answer: 73.4 µM

Question: Which IC50 does the source give for C=C(C(=O)O[C@@H]1C[C@@]2(C)[C@H](O)CC=C(C)[C@@H]2[C@H]2OC(=O)C(=C)[C@@H]21)C(C)O (some centres undefined) here?
Answer: 26.7 µM

Question: Which IC50 does the source give for C=C1C(=O)O[C@@H]2C3O[C@]3(C)CC/C=C(\C)CC[C@@H]12 (some centres undefined) here?
Answer: 3.03 µM

Question: With C=C1C(=O)O[C@@H]2/C=C(\C)[C@@H]3O[C@@H]3/C=C(/C(=O)OC)[C@H](O)[C@@H](OC(=O)[C@]3(C)O[C@@H]3C)[C@@H]12 [MELAMPODIN A] as the compound, how does the IC50 read?
Answer: 4.68 µM

Question: Which IC50 does the source give for C=C1C(=O)O[C@H]2C[C@@H](C)[C@@H]3CCC(=O)[C@@]3(C)[C@H](O)[C@H]12 here?
Answer: 60.1 µM

Question: For C=C1C(=O)O[C@H]2CC(=C)[C@@H](O)CC/C(C)=C/[C@@H](O)[C@H]12 [TATRIDIN B], which IC50 is on record?
Answer: 27 µM

Question: With C=C1C(=O)O[C@@H]2C[C@@H](C)[C@@H]3C=CC(=O)[C@@]3(C)[C@@H](O)[C@H]12 [HELENALIN] as the compound, how does the IC50 read?
Answer: 4.28 µM

Question: With C=C1[C@@H](O)C[C@@H]2[C@H](OC(=O)[C@H]2C)[C@H]2[C@H](C)C(=O)C[C@@H]12 as the compound, how does the IC50 read?
Answer: > 454 µM

Question: C=C1C(=O)O[C@@H]2[C@H]3O[C@]3(C)CCC[C@H](C)CC[C@@H]12 was tested. Which IC50 did it give?
Answer: 40.6 µM

Question: With C=C(C(=O)OC)[C@@H]1CC[C@@]2(C)CCC[C@@](C)(O)[C@@H]2C1 [VACHANIC ACID METHYLESTER] as the compound, how does the IC50 read?
Answer: 201 µM

Question: How did the IC50 turn out when C=C1C(=O)O[C@H]2C[C@H](C)[C@@H]3CC(=O)C(C)=C3C[C@H]12 [XERANTOLIDE] was run?
Answer: 101 µM

Question: With C[C@@H]1C[C@@H]2OC(=O)[C@]3(C)[C@H]2[C@@H](OC3(C)O)[C@]2(C)C(=O)C=C[C@@H]12 (some centres undefined) [TENULIN] as the compound, how does the IC50 read?
Answer: 361 µM

Question: With C=C1C(=O)O[C@@H]2[C@H]1CC[C@H](C)[C@]1(O)CCC(=O)[C@@]21C [CORONOPILIN] as the compound, how does the IC50 read?
Answer: 249 µM

Question: C=C1C(=O)O[C@@H]2C[C@@]3(C)CCCC(=C)[C@]3(O)C[C@H]12 [TELEKIN] was tested. Which IC50 did it give?
Answer: > 564 µM

Question: How did the IC50 turn out when C=C1C(=O)O[C@@H]2C[C@@]3(C)CCCC(=C)[C@@H]3C[C@H]12 [ISOALANTOLACTONE] was run?
Answer: > 516 µM

Question: For C=C1C[C@@H](O)[C@@H]2[C@H](OC(=O)[C@H]2C)[C@H]2[C@H](C)[C@@H](O)C[C@@H]12, which IC50 is on record?
Answer: > 488 µM

Question: C=C1C(=O)O[C@@H]2C3=C(C)CC[C@@H](O)[C@]3(C)C[C@@H](OC(=O)C3(C)OC3C)[C@@H]12 (stereo partly drawn) [1BETA-HYDROXY-8BETA-EPOXYANGELOYLOXYARBUSCULIN B] was tested. Which IC50 did it give?
Answer: 6.66 µM

Question: For CC1=CC[C@@H](O)[C@]2(C)CC[C@@H]3[C@H](OC(=O)[C@H]3C)[C@@H]12, which IC50 is on record?
Answer: > 200 µM

Question: With C=C1C(=O)O[C@H]2[C@H]1CC[C@@](C)(O)[C@]13O[C@H]1[C@H]1O[C@@]1(C)[C@H]23 [ARTECANIN] as the compound, how does the IC50 read?
Answer: > 135 µM

Question: For C=C1C(=O)O[C@@H]2C[C@@]3(C)C[C@@H](O)[C@H](O)C(=C)[C@@H]3C[C@H]12 [PULCHELLIN C], which IC50 is on record?
Answer: > 416 µM

Question: How did the IC50 turn out when C=C1CC[C@@H](O)[C@]2(C)CC[C@@H]3[C@H](OC(=O)[C@H]3C)[C@@H]12 was run?
Answer: > 210 µM

Question: Which IC50 does the source give for C=C1C(=O)O[C@@H]2[C@H]3C(C)=CC[C@@H](O)[C@]3(C)CC[C@@H]12 [SANTAMARIN] here?
Answer: 84.9 µM

Question: For C=C1C(=O)O[C@H]2[C@H]1[C@@H](OC(=O)[C@]1(C)CO1)CC(=C)[C@@H]1C[C@H](O)[C@]3(CO3)[C@H]21 [REPIN], which IC50 is on record?
Answer: 9.24 µM

Question: C=C1C(=O)O[C@H]2/C=C(\C)[C@@H](OC(C)=O)C/C=C(\C)C[C@@H](OC(=O)C3(C)OC3C)[C@@H]12 (some centres undefined) [URSINIOLIDE A] was tested. Which IC50 did it give?
Answer: 1.78 µM

Question: With C=C1C(=O)O[C@@H]2/C=C(\CO)CC/C=C(\C)C[C@H](OC(=O)C(=C)[C@H](O)CO)[C@@H]12 [CNICIN] as the compound, how does the IC50 read?
Answer: 3.52 µM

Question: C=C1C(=O)O[C@H]2[C@H]1[C@@H](O)CC(=C)[C@@H]1CC(=O)[C@@H](C)[C@H]21 [GROSSHEIMIN] was tested. Which IC50 did it give?
Answer: 22.2 µM

Question: With C=C1C(=O)O[C@H]2[C@H]1[C@H](OC(=O)C(C)(O)C(C)O)C[C@@]1(C)[C@H](O)CCC(=C)[C@H]21 (some centres undefined) as the compound, how does the IC50 read?
Answer: 9.52 µM

Question: How did the IC50 turn out when C=C1C(=O)O[C@H]2[C@H]1[C@H](OC(=O)[C@@]1(C)O[C@H]1C)[C@@H](OC(C)=O)/C(C(=O)OC)=C\CC[C@@]1(C)O[C@H]21 [ENHYDRIN] was run?
Answer: 8.76 µM

Question: For C=C1C(=O)O[C@@H]2/C=C(\CO)CC/C=C(\C)C[C@H](O)[C@@H]12 [SALONITENOLIDE], which IC50 is on record?
Answer: 10.2 µM

Question: C=C1C(=O)O[C@@H]2[C@H]1CC[C@H](C)[C@]1(O)C=CC(=O)[C@@]21C [PARTHENIN] was tested. Which IC50 did it give?
Answer: 129 µM

Question: How did the IC50 turn out when C=C1C(=O)O[C@@H]2C[C@@]3(C)[C@H](O)CCC(=C)[C@@H]3C[C@H]12 [ASPERILIN] was run?
Answer: 57.6 µM

Question: With C=C1C(=O)O[C@H]2/C=C(\C)[C@@H](OC(C)=O)C/C=C(\C)C[C@@H](OC(=O)C(C)(O)C(C)OC(C)=O)[C@@H]12 (some centres undefined) [URSINIOLIDE B] as the compound, how does the IC50 read?
Answer: 5.3 µM

Question: How did the IC50 turn out when C/C1=C\CC[C@@]2(C)O[C@@H]2[C@H]2OC(=O)[C@@H](C)[C@@H]2CC1 [11BETA,13-DIHYDRO-PARTHENOLIDE] was run?
Answer: > 400 µM
